Results reported in ChEMBL document CHEMBL5058577, “EUbOPEN Chemogenomics Library 2 (Multiplex)” (2022).

Test system: Fibroblast
Assay: Multiplex assay against human fibroblast
Type: toxicity, cell-based
Outline: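 Values for tubulin, mitochondrial-mass and membrane-permeability phenotypes are per cents of cells with healthy nuclei. These cells were identified by CellPathfinder machine-learning gating of live cells that had been stained at seeding with Hoechst33342, BioTracker Green Microtubule Cytoskeleton Dye, MitoTracker Red and Annexin V Alexa Fluor 680 and imaged on a CQ1 microscope at 37°C and 5% CO2 after compound addition. The gating first set Hoechst high-intensity objects apart from normal cells, then split normal cells into healthy, pyknosed or fragmented nuclei, and pyknosed cells into mitotic or apoptotic.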

[1] = 12 h, 1 µM, compound concentration 1 uM, replicate 1
[2] = 12 h, 1 µM, compound concentration 1 uM, replicate 2
[3] = 12 h, 10 µM, compound concentration 10 uM, replicate 1
[4] = 12 h, 10 µM, compound concentration 10 uM, replicate 2
[5] = 24 h, 1 µM, compound concentration 1 uM, replicate 1
[6] = 24 h, 1 µM, compound concentration 1 uM, replicate 2
[7] = 24 h, 10 µM, compound concentration 10 uM, replicate 1
[8] = 24 h, 10 µM, compound concentration 10 uM, replicate 2
[9] = 48 h, 1 µM, compound concentration 1 uM, replicate 1
[10] = 48 h, 1 µM, compound concentration 1 uM, replicate 2
[11] = 48 h, 10 µM, compound concentration 10 uM, replicate 1
[12] = 48 h, 10 µM, compound concentration 10 uM, replicate 2

Which results are given for `Cc1nn(C)c2nc(NNC(=O)Nc3cc(Cl)nc(Cl)c3)cc(C(C)C)c12`?
Population Apoptotic (%) [1]: 62%; Population Fragmented Nuclei (%) [1]: 15%; Population Healthy Nuclei (%) [1]: 68%; Population Hoechst High Intensity Objects (%) [1]: 3%; Population Membrane Permeable-Phenotype (%) [1]: 0%; Population Mitochondria Different-Phenotype (%) [1]: 4%; Population Mitotic Cells (%) [1]: 37%; Population Normal (%) [1]: 96%; Population Pyknosed Nuclei (%) [1]: 15%; Population Tubulin-Different-Phenotype (%) [1]: 27%; Total Cell Count [1]: 178; Population Apoptotic (%) [2]: 37%; Population Fragmented Nuclei (%) [2]: 31%; Population Healthy Nuclei (%) [2]: 53%; Population Hoechst High Intensity Objects (%) [2]: 2%; Population Mitochondria Different-Phenotype (%) [2]: 7%; Population Mitotic Cells (%) [2]: 62%; Population Normal (%) [2]: 97%; Population Tubulin-Different-Phenotype (%) [2]: 46%; Total Cell Count [2]: 179; Population Apoptotic (%) [3]: 53%; Population Fragmented Nuclei (%) [3]: 12%; Population Healthy Nuclei (%) [3]: 63%; Population Hoechst High Intensity Objects (%) [3]: 3%; Population Membrane Permeable-Phenotype (%) [3]: 2%; Population Mitochondria Different-Phenotype (%) [3]: 15%; Population Mitotic Cells (%) [3]: 46%; Population Normal (%) [3]: 96%; Population Pyknosed Nuclei (%) [3]: 23%; Population Tubulin-Different-Phenotype (%) [3]: 89%; Total Cell Count [3]: 139; Population Apoptotic (%) [4]: 21%; Population Fragmented Nuclei (%) [4]: 33%; Population Healthy Nuclei (%) [4]: 56%; Population Hoechst High Intensity Objects (%) [4]: 7%; Population Membrane Permeable-Phenotype (%) [4]: 5%; Population Mitochondria Different-Phenotype (%) [4]: 6%; Population Mitotic Cells (%) [4]: 78%; Population Normal (%) [4]: 92%; Population Pyknosed Nuclei (%) [4]: 10%; Total Cell Count [4]: 140; Population Apoptotic (%) [5]: 59%; Population Fragmented Nuclei (%) [5]: 18%; Population Healthy Nuclei (%) [5]: 68%; Population Hoechst High Intensity Objects (%) [5]: 1%; Population Membrane Permeable-Phenotype (%) [5]: 1%; Population Mitochondria Different-Phenotype (%) [5]: 3%; Population Mitotic Cells (%) [5]: 40%; Population Normal (%) [5]: 98%; Population Pyknosed Nuclei (%) [5]: 12%; Population Tubulin-Different-Phenotype (%) [5]: 29%; Total Cell Count [5]: 176; Population Apoptotic (%) [6]: 62%; Population Fragmented Nuclei (%) [6]: 21%; Population Hoechst High Intensity Objects (%) [6]: 2%; Population Membrane Permeable-Phenotype (%) [6]: 2%; Population Mitochondria Different-Phenotype (%) [6]: 6%; Population Mitotic Cells (%) [6]: 37%; Population Normal (%) [6]: 97%; Population Pyknosed Nuclei (%) [6]: 9%; Population Tubulin-Different-Phenotype (%) [6]: 50%; Total Cell Count [6]: 174; Population Apoptotic (%) [7]: 52%; Population Fragmented Nuclei (%) [7]: 12%; Population Healthy Nuclei (%) [7]: 69%; Population Hoechst High Intensity Objects (%) [7]: 4%; Population Membrane Permeable-Phenotype (%) [7]: 1%; Population Mitochondria Different-Phenotype (%) [7]: 22%; Population Mitotic Cells (%) [7]: 47%; Population Normal (%) [7]: 95%; Population Pyknosed Nuclei (%) [7]: 18%; Population Tubulin-Different-Phenotype (%) [7]: 95%; Total Cell Count [7]: 130; Population Apoptotic (%) [8]: 25%; Population Fragmented Nuclei (%) [8]: 28%; Population Healthy Nuclei (%) [8]: 61%; Population Hoechst High Intensity Objects (%) [8]: 8%; Population Membrane Permeable-Phenotype (%) [8]: 0%; Population Mitochondria Different-Phenotype (%) [8]: 6%; Population Mitotic Cells (%) [8]: 75%; Population Normal (%) [8]: 91%; Population Pyknosed Nuclei (%) [8]: 9%; Population Tubulin-Different-Phenotype (%) [8]: 89%; Total Cell Count [8]: 132; Population Apoptotic (%) [9]: 71%; Population Fragmented Nuclei (%) [9]: 18%; Population Healthy Nuclei (%) [9]: 73%; Population Hoechst High Intensity Objects (%) [9]: 1%; Population Membrane Permeable-Phenotype (%) [9]: 1%; Population Mitochondria Different-Phenotype (%) [9]: 2%; Population Mitotic Cells (%) [9]: 28%; Population Normal (%) [9]: 98%; Population Pyknosed Nuclei (%) [9]: 7%; Population Tubulin-Different-Phenotype (%) [9]: 30%; Total Cell Count [9]: 188; Population Apoptotic (%) [10]: 57%; Population Fragmented Nuclei (%) [10]: 34%; Population Healthy Nuclei (%) [10]: 62%; Population Hoechst High Intensity Objects (%) [10]: 2%; Population Membrane Permeable-Phenotype (%) [10]: 2%; Population Mitotic Cells (%) [10]: 42%; Population Normal (%) [10]: 97%; Population Pyknosed Nuclei (%) [10]: 3%; Population Tubulin-Different-Phenotype (%) [10]: 36%; Total Cell Count [10]: 184; Population Apoptotic (%) [11]: 93%; Population Fragmented Nuclei (%) [11]: 16%; Population Healthy Nuclei (%) [11]: 70%; Population Hoechst High Intensity Objects (%) [11]: 8%; Population Membrane Permeable-Phenotype (%) [11]: 2%; Population Mitochondria Different-Phenotype (%) [11]: 31%; Population Mitotic Cells (%) [11]: 6%; Population Normal (%) [11]: 91%; Population Pyknosed Nuclei (%) [11]: 13%; Population Tubulin-Different-Phenotype (%) [11]: 96%; Total Cell Count [11]: 129; Population Apoptotic (%) [12]: 62%; Population Fragmented Nuclei (%) [12]: 38%; Population Healthy Nuclei (%) [12]: 56%; Population Hoechst High Intensity Objects (%) [12]: 3%; Population Mitochondria Different-Phenotype (%) [12]: 5%; Population Mitotic Cells (%) [12]: 37%; Population Normal (%) [12]: 96%; Population Pyknosed Nuclei (%) [12]: 5%; Population Tubulin-Different-Phenotype (%) [12]: 85%; Total Cell Count [12]: 155
